The subject of test [1] is Mycobacterium tuberculosis. In words: Inhibition of multidrug-resistant Mycobacterium tuberculosis PT2 clinical isolate QcrB assessed as reduction in bacterial growth by resazurin reduction microplate assay. The essentials: (§1)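 REMA in Middlebrook 7H9 with 10% ADC and 5% DMSO. Compounds come from 2 mg/mL DMSO stocks as 10-point 2-fold serial dilutions, with a top concentration of 5–40 µg/mL set by solubility. MIC is the lowest concentration preventing resazurin blue-to-pink conversion. Three independent experiments; the modal or highest value is reported, in µM.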
On the technique in general: Resazurin is reduced to fluorescent resorufin, in cell work by metabolically active cells.

Test [2] deals with Mycobacterium tuberculosis. Put plainly: Inhibition of multidrug-resistant Mycobacterium tuberculosis PT20 clinical isolate QcrB assessed as reduction in bacterial growth by resazurin reduction microplate assay. In short, it runs like this:
as §1

Test [3] concerns Mycobacterium tuberculosis. In words: Inhibition of multidrug-resistant Mycobacterium tuberculosis PT12 clinical isolate QcrB assessed as reduction in bacterial growth by resazurin reduction microplate assay. The essentials:
as §1

The nature of test [4]: Ratio of MIC for inhibition of Mycobacterium tuberculosis QcrB T313A mutant to MIC for inhibition of Mycobacterium tuberculosis H37Rv ATCC 27294 QcrB assessed as reduction in bacterial growth.
The test system of test [5] is Mycobacterium tuberculosis. In words: Inhibition of Mycobacterium tuberculosis QcrB T313A mutant assessed as reduction in bacterial growth by resazurin reduction microplate assay. In short, it runs like this: as §1

This passage reports MIC and Ratio results from ChEMBL document CHEMBL4680209, “Design, synthesis, and evaluation of new 2-(quinoline-4-yloxy)acetamide-based antituberculosis agents” (Eur J Med Chem, 2020).

Converted amounts (≈) assume the structure as drawn. Where only a bound is given, the exact number is not on record here.

Turning to `CO[C@H]1/C=C/O[C@@]2(C)Oc3c(C)c(O)c4c(O)c(c(/C=N/N5CCN(C)CC5)c(O)c4c3C2=O)NC(=O)/C(C)=C\C=C\[C@H](C)[C@H](O)[C@@H](C)[C@@H](O)[C@@H](C)[C@H](OC(C)=O)[C@@H]1C`, the MIC in test [1] was over 48.6 µM; in test [2], 12.2 µM (≈ 10 µg/mL); in test [3] it was over 48.6 µM.

With `COc1ccc2nc(C)cc(OCC(=O)c3ccccc3)c2c1`, in test [4], the Ratio was over 4. Moreover, the MIC in test [1] came out at 2 µM (≈ 0.615 µg/mL); in test [5], 32.5 µM (≈ 9.99 µg/mL); in test [2], 1 µM (≈ 0.307 µg/mL); in test [3], 2 µM (≈ 0.615 µg/mL).

For `COc1ccc2nc(C)cc(OCC(=O)c3cccc(Cl)c3)c2c1`, the Ratio in test [4] was over 4. Besides, the MIC stood at 0.5 µM (≈ 0.171 µg/mL) in test [1], 7.3 µM (≈ 2.5 µg/mL) in test [5], 0.2 µM (≈ 0.0684 µg/mL) in test [2] and 0.9 µM (≈ 0.308 µg/mL) in test [3].

Regarding `NNC(=O)c1ccncc1`, the MIC amounted to 2.3 µM (≈ 0.315 µg/mL) in test [5], 146 µM (≈ 20 µg/mL) in test [2] and 72.9 µM (≈ 10 µg/mL) in test [3].

On to `COc1ccc2nc(C)cc(OCc3ccc(Cl)c(Cl)c3)c2c1`, for which the Ratio in test [4] is over 4. In addition, the MIC worked out at 0.2 µM (≈ 0.0696 µg/mL) in test [1], 14.4 µM (≈ 5.01 µg/mL) in test [5], 0.2 µM (≈ 0.0696 µg/mL) in test [2] and 0.5 µM (≈ 0.174 µg/mL) in test [3].

For `COc1ccc2nc(C)cc(OCc3ccc(C(C)C)cc3)c2c1`, the Ratio in test [4] is over 4. For the same molecule, the MIC in test [1] came to 0.5 µM (≈ 0.161 µg/mL); in test [5], 7.8 µM (≈ 2.51 µg/mL); in test [2] it was 0.2 µM (≈ 0.0643 µg/mL); in test [3], 1 µM (≈ 0.321 µg/mL).
